# Measurements from ChEMBL document CHEMBL1155379, “Effect of 3'-end capping of aptamer with various 2',4'-bridged nucleotides: Enzymatic post-modification toward a practical use of polyclonal aptamers” (Bioorg Med Chem Lett, 2010).
# Assays:
# [1] = Chemical stability in presence of snake venom phosphodiesterase 1 assessed as oligonucleotide degradation after 120 mins by PAGE; assay type: physicochemical; conditions: 2 h
# [2] = target: Prothrombin (Homo sapiens, UniProt P00734); experiment: Binding affinity to human thrombin after 30 mins by non-equilibrium capillary electrophoresis
# Outline: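 Capillary electrophoresis of aptamer–thrombin mixtures: aptamer 1 nM with thrombin 4 nM in 20 mM Tris-HCl (1 mM MgCl2) pH 7.4 sample buffer; running buffer 100 mM sodium borate pH 8.35; separation +12 kV, injection 0.5 psi × 7.8 s. Kd derived from binding saturation curves over varied thrombin concentrations.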
# [3] = Chemical stability in presence of 80% (v/v) human serum assessed as intact compound remaining after 8 hrs by PAGE; assay type: physicochemical; conditions: read-out: Stability
# Outline: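 Aptamer incubated in 80% v/v human serum at 37 °C for 8 h; intact full-length aptamer remaining quantified.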
SMILES,Stability [1],Kd [2],remaining at 8 h [3]
C=C1NC(=O)C(C)=CN1[C@H]1C[C@H](OP(=O)(O)OC[C@H]2O[C@@H](n3cnc4c(=O)[nH]c(N)nc43)[C@H](O)[C@@H]2OP(=O)(O)OC[C@H]2O[C@@H](n3cnc4c(N)ncnc43)[C@H](O)[C@@H]2OP(=O)(O)OC[C@H]2O[C@@H](n3ccc(N)nc3=O)[C@H](O)[C@@H]2OP(=O)(O)OC[C@H]2O[C@@H](n3cc(C)c(=O)[nH]c3=O)C[C@@H]2OP(=O)(O)OC[C@@]23CO[C@@H]([C@H](n4cc(C)c(=O)[nH]c4=O)O2)[C@@H]3O)[C@@H](COP(=O)(O)O[C@H]2[C@@H](O)[C@H](n3cnc4c(=O)[nH]c(N)nc43)O[C@@H]2COP(=O)(O)O[C@H]2[C@@H](O)[C@H](n3cnc4c(=O)[nH]c(N)nc43)O[C@@H]2COP(=O)(O)O[C@H]2[C@@H](O)[C@H](n3cnc4c(=O)[nH]c(N)nc43)O[C@@H]2COP(=O)(O)O[C@H]2[C@@H](O)[C@H](n3cnc4c(=O)[nH]c(N)nc43)O[C@@H]2COP(=O)(O)O[C@H]2C[C@H](n3cc(C)c(=O)[nH]c3=O)O[C@@H]2COP(=O)(O)O[C@H]2C[C@H](n3cc(C)c(=O)[nH]c3=O)O[C@@H]2COP(=O)(O)O[C@H]2[C@@H](O)[C@H](n3cnc4c(=O)[nH]c(N)nc43)O[C@@H]2COP(=O)(O)O[C@H]2[C@@H](O)[C@H](n3cnc4c(=O)[nH]c(N)nc43)O[C@@H]2COP(=O)(O)O[C@H]2[C@@H](O)[C@H](n3cnc4c(N)ncnc43)O[C@@H]2COP(=O)(O)O[C@H]2[C@@H](O)[C@H](n3ccc(N)nc3=O)O[C@@H]2COP(=O)(O)O[C@H]2[C@@H](O)[C@H](n3cnc4c(=O)[nH]c(N)nc43)O[C@@H]2COP(=O)(O)O[C@H]2[C@@H](O)[C@H](n3cnc4c(=O)[nH]c(N)nc43)O[C@@H]2COP(=O)(O)O[C@H]2[C@@H](O)[C@H](n3cnc4c(=O)[nH]c(N)nc43)O[C@@H]2COP(=O)(O)O[C@H]2[C@@H](O)[C@H](n3cnc4c(N)ncnc43)O[C@@H]2COP(=O)(O)O[C@H]2C[C@H](n3cc(C)c(=O)[nH]c3=O)O[C@@H]2COP(=O)(O)O[C@H]2[C@@H](O)[C@H](n3cnc4c(=O)[nH]c(N)nc43)O[C@@H]2COP(=O)(O)O[C@H]2[C@@H](O)[C@H](n3cnc4c(=O)[nH]c(N)nc43)O[C@@H]2COP(=O)(O)O[C@H]2C[C@H](n3cc(C)c(=O)[nH]c3=O)O[C@@H]2COP(=O)(O)O[C@H]2[C@@H](O)[C@H](n3cnc4c(=O)[nH]c(N)nc43)O[C@@H]2COP(=O)(O)O[C@H]2[C@@H](O)[C@H](n3ccc(N)nc3=O)O[C@@H]2COP(=O)(O)O[C@H]2[C@@H](O)[C@H](n3ccc(N)nc3=O)O[C@@H]2COP(=O)(O)O[C@H]2C[C@H](n3cc(C)c(=O)[nH]c3=O)O[C@@H]2COP(=O)(O)O[C@H]2[C@@H](O)[C@H](n3cnc4c(=O)[nH]c(N)nc43)O[C@@H]2COP(=O)(O)O[C@H]2[C@@H](O)[C@H](n3cnc4c(N)ncnc43)O[C@@H]2COc2ccc3c(c2)Oc2cc(O)ccc2C32OC(=O)c3ccccc32)O1 (some centres not stated),Stable,0.18 nM,–
C=C1NC(=O)C(C)=CN1[C@H]1C[C@H](OP(=O)(O)OC[C@H]2O[C@@H](n3cnc4c(=O)[nH]c(N)nc43)[C@H](O)[C@@H]2OP(=O)(O)OC[C@H]2O[C@@H](n3cnc4c(N)ncnc43)[C@H](O)[C@@H]2OP(=O)(O)OC[C@H]2O[C@@H](n3ccc(N)nc3=O)[C@H](O)[C@@H]2OP(=O)(O)OC[C@H]2O[C@@H](n3cc(C)c(=O)[nH]c3=O)C[C@@H]2OP(=O)(O)OC[C@@]23CNO[C@@H]([C@H](n4cc(C)c(=O)[nH]c4=O)O2)[C@@H]3O)[C@@H](COP(=O)(O)O[C@H]2[C@@H](O)[C@H](n3cnc4c(=O)[nH]c(N)nc43)O[C@@H]2COP(=O)(O)O[C@H]2[C@@H](O)[C@H](n3cnc4c(=O)[nH]c(N)nc43)O[C@@H]2COP(=O)(O)O[C@H]2[C@@H](O)[C@H](n3cnc4c(=O)[nH]c(N)nc43)O[C@@H]2COP(=O)(O)O[C@H]2[C@@H](O)[C@H](n3cnc4c(=O)[nH]c(N)nc43)O[C@@H]2COP(=O)(O)O[C@H]2C[C@H](n3cc(C)c(=O)[nH]c3=O)O[C@@H]2COP(=O)(O)O[C@H]2C[C@H](n3cc(C)c(=O)[nH]c3=O)O[C@@H]2COP(=O)(O)O[C@H]2[C@@H](O)[C@H](n3cnc4c(=O)[nH]c(N)nc43)O[C@@H]2COP(=O)(O)O[C@H]2[C@@H](O)[C@H](n3cnc4c(=O)[nH]c(N)nc43)O[C@@H]2COP(=O)(O)O[C@H]2[C@@H](O)[C@H](n3cnc4c(N)ncnc43)O[C@@H]2COP(=O)(O)O[C@H]2[C@@H](O)[C@H](n3ccc(N)nc3=O)O[C@@H]2COP(=O)(O)O[C@H]2[C@@H](O)[C@H](n3cnc4c(=O)[nH]c(N)nc43)O[C@@H]2COP(=O)(O)O[C@H]2[C@@H](O)[C@H](n3cnc4c(=O)[nH]c(N)nc43)O[C@@H]2COP(=O)(O)O[C@H]2[C@@H](O)[C@H](n3cnc4c(=O)[nH]c(N)nc43)O[C@@H]2COP(=O)(O)O[C@H]2[C@@H](O)[C@H](n3cnc4c(N)ncnc43)O[C@@H]2COP(=O)(O)O[C@H]2C[C@H](n3cc(C)c(=O)[nH]c3=O)O[C@@H]2COP(=O)(O)O[C@H]2[C@@H](O)[C@H](n3cnc4c(=O)[nH]c(N)nc43)O[C@@H]2COP(=O)(O)O[C@H]2[C@@H](O)[C@H](n3cnc4c(=O)[nH]c(N)nc43)O[C@@H]2COP(=O)(O)O[C@H]2C[C@H](n3cc(C)c(=O)[nH]c3=O)O[C@@H]2COP(=O)(O)O[C@H]2[C@@H](O)[C@H](n3cnc4c(=O)[nH]c(N)nc43)O[C@@H]2COP(=O)(O)O[C@H]2[C@@H](O)[C@H](n3ccc(N)nc3=O)O[C@@H]2COP(=O)(O)O[C@H]2[C@@H](O)[C@H](n3ccc(N)nc3=O)O[C@@H]2COP(=O)(O)O[C@H]2C[C@H](n3cc(C)c(=O)[nH]c3=O)O[C@@H]2COP(=O)(O)O[C@H]2[C@@H](O)[C@H](n3cnc4c(=O)[nH]c(N)nc43)O[C@@H]2COP(=O)(O)O[C@H]2[C@@H](O)[C@H](n3cnc4c(N)ncnc43)O[C@@H]2COc2ccc3c(c2)Oc2cc(O)ccc2C32OC(=O)c3ccccc32)O1 (some centres not stated),Stable,0.21 nM,20%
C=C1NC(=O)C(C)=CN1[C@H]1C[C@H](OP(=O)(O)OC[C@H]2O[C@@H](n3cnc4c(=O)[nH]c(N)nc43)[C@H](O)[C@@H]2OP(=O)(O)OC[C@H]2O[C@@H](n3cnc4c(N)ncnc43)[C@H](O)[C@@H]2OP(=O)(O)OC[C@H]2O[C@@H](n3ccc(N)nc3=O)[C@H](O)[C@@H]2OP(=O)(O)OC[C@H]2O[C@@H](n3cc(C)c(=O)[nH]c3=O)C[C@@H]2OP(=O)(O)OC[C@@]23COCO[C@@H]([C@H](n4cc(C)c(=O)[nH]c4=O)O2)[C@@H]3O)[C@@H](COP(=O)(O)O[C@H]2[C@@H](O)[C@H](n3cnc4c(=O)[nH]c(N)nc43)O[C@@H]2COP(=O)(O)O[C@H]2[C@@H](O)[C@H](n3cnc4c(=O)[nH]c(N)nc43)O[C@@H]2COP(=O)(O)O[C@H]2[C@@H](O)[C@H](n3cnc4c(=O)[nH]c(N)nc43)O[C@@H]2COP(=O)(O)O[C@H]2[C@@H](O)[C@H](n3cnc4c(=O)[nH]c(N)nc43)O[C@@H]2COP(=O)(O)O[C@H]2C[C@H](n3cc(C)c(=O)[nH]c3=O)O[C@@H]2COP(=O)(O)O[C@H]2C[C@H](n3cc(C)c(=O)[nH]c3=O)O[C@@H]2COP(=O)(O)O[C@H]2[C@@H](O)[C@H](n3cnc4c(=O)[nH]c(N)nc43)O[C@@H]2COP(=O)(O)O[C@H]2[C@@H](O)[C@H](n3cnc4c(=O)[nH]c(N)nc43)O[C@@H]2COP(=O)(O)O[C@H]2[C@@H](O)[C@H](n3cnc4c(N)ncnc43)O[C@@H]2COP(=O)(O)O[C@H]2[C@@H](O)[C@H](n3ccc(N)nc3=O)O[C@@H]2COP(=O)(O)O[C@H]2[C@@H](O)[C@H](n3cnc4c(=O)[nH]c(N)nc43)O[C@@H]2COP(=O)(O)O[C@H]2[C@@H](O)[C@H](n3cnc4c(=O)[nH]c(N)nc43)O[C@@H]2COP(=O)(O)O[C@H]2[C@@H](O)[C@H](n3cnc4c(=O)[nH]c(N)nc43)O[C@@H]2COP(=O)(O)O[C@H]2[C@@H](O)[C@H](n3cnc4c(N)ncnc43)O[C@@H]2COP(=O)(O)O[C@H]2C[C@H](n3cc(C)c(=O)[nH]c3=O)O[C@@H]2COP(=O)(O)O[C@H]2[C@@H](O)[C@H](n3cnc4c(=O)[nH]c(N)nc43)O[C@@H]2COP(=O)(O)O[C@H]2[C@@H](O)[C@H](n3cnc4c(=O)[nH]c(N)nc43)O[C@@H]2COP(=O)(O)O[C@H]2C[C@H](n3cc(C)c(=O)[nH]c3=O)O[C@@H]2COP(=O)(O)O[C@H]2[C@@H](O)[C@H](n3cnc4c(=O)[nH]c(N)nc43)O[C@@H]2COP(=O)(O)O[C@H]2[C@@H](O)[C@H](n3ccc(N)nc3=O)O[C@@H]2COP(=O)(O)O[C@H]2[C@@H](O)[C@H](n3ccc(N)nc3=O)O[C@@H]2COP(=O)(O)O[C@H]2C[C@H](n3cc(C)c(=O)[nH]c3=O)O[C@@H]2COP(=O)(O)O[C@H]2[C@@H](O)[C@H](n3cnc4c(=O)[nH]c(N)nc43)O[C@@H]2COP(=O)(O)O[C@H]2[C@@H](O)[C@H](n3cnc4c(N)ncnc43)O[C@@H]2COc2ccc3c(c2)Oc2cc(O)ccc2C32OC(=O)c3ccccc32)O1 (some centres not stated),Stable,0.27 nM,–
